Shown are actives, neighbours in structure and some others; about 3.7% of the full set was active somewhere.
KCNQ1 block: human KCNQ1 channel inhibition; P51787; CHO-K1 KCNQ1, FluxOR thallium flux fluorescence; active compounds read high; AID 2642; 310,000 tested, 1.3% active; B-score at 10 µM;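 active = compounds whose thallium flux B-score, printed positive for inhibition, exceeds three library SD while starting fluorescence stays within three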;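 note: channel opened by potassium depolarization with thallium stimulus after 20 min compound exposure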
KCNQ1 pot: human KCNQ1 channel potentiation or activation; P51787; B-score at 10 µM; 310,000 tested, 0.35% active; CHO-K1 KCNQ1, thallium flux FluxOR fluorescence; active compounds read high;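 active = fluorescence ratio B-score, a plate-corrected score, at least three library SD, with initial intensity B-score within 5 SD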
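Schedule – 37 °C overnight plating, 90-min dark dye load, 20-min compound pretreatment · System – stable KCNQ1 CHO-K1 line · Probe or stimulus – thallium- and potassium-containing depolarizing buffer · Measured by – kinetic FluxOR fluorescence, 10 s baseline plus 110 s post-stimulus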
KCNK3 inh: human KCNK3 channel inhibition, primary screen; 340,000 tested, 0.84% active; CHO-KCNK3 thallium flux, FluxOR fluorescence; active compounds read low; B-score at 10 µM; O14649;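 active = B-score under library mean minus 4 SD, starting fluorescence ratio at most library mean plus 5 SD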;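 note: more negative B-score means stronger inhibition of thallium flux through KCNK3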
Target sequence (O14649 whole entry, looked up): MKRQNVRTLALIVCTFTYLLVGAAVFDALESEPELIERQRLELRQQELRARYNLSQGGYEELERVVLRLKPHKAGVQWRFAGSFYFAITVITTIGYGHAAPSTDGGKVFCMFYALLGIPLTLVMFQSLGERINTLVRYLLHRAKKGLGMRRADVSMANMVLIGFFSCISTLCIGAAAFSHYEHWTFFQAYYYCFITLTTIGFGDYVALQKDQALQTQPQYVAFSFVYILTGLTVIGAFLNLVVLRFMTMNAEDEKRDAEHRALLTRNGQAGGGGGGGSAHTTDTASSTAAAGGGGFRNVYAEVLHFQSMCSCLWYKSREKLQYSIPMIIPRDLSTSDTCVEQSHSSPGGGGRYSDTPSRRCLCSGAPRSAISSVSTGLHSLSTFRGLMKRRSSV
KCNK9 block: inhibitors of human KCNK9 two-pore domain potassium channel; Q9NPC2; HEK293 KCNK9, FluxOR thallium flux fluorescence; active compounds read low; B-score at 10 µM; 310,000 tested, 1.2% active;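 active = ratio B-score over 3 SD below the library mean, with starting fluorescence within 5 SD of its mean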;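 note: negative B-score means less thallium flux so channel inhibition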
hERG rescue: hERG (human) protection from proarrhythmic block; CHO-hERG, FluxOR thallium flux, dofetilide IC70 present; Q12809; AID 1511; activation (rescue from dofetilide block), less the hit threshold, % at 10 µM; 310,000 tested, 0.51% active;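 active = activation above the mean of controls blocked by dofetilide plus 5 SD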;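 note: thallium influx through hERG after potassium depolarization seen as dye fluorescence rise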
Kir21 block: Kir2.1 (mouse) channel inhibition; 310,000 tested, 0.85% active; P35561; HEK293-Kir2.1, FluxOR thallium flux fluorescence; active compounds read low; AID 1672; B-score at 10 µM;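 active = fluorescence ratio B-score at or below minus 3 SD of library scores, with starting-brightness B-score within 2 SD, cut at about -4.2 in these data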;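 note: channel flux triggered by added potassium and thallium sulfate stimulus; B-score of peak minus minimum fluorescence over baseline after thallium stimulus; more negative B-score means stronger Kir2.1 block with less thallium influx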
Numbers without * were called inactive; i = inactive; . = no result given.

SMILES	KCNQ1 block	KCNQ1 pot	KCNK3 inh	KCNK9 block	hERG rescue	Kir21 block
CCn1c(/C=C/N(C)c2ccccc2)[n+](CC)c2ccc(Cl)cc21	13*	i	i	i	-22	-1.7
OC(COc1ccccc1)CN1CCC(Cc2ccccc2)CC1 (configuration not stated)	i	i	i	i	-6	1.5
CCOC(=O)CC(NC(=O)c1cccs1)c1ccc(OCC)cc1 (configuration not stated)	i	i	i	i	8.6*	0.95
CSCC[C@H](NC(=O)[C@@H]1CSC2c3ccccc3C(=O)N21)C(=O)NCc1ccco1 (some centres not stated)	i	i	i	i	-5	1.8
N=c1c2c(-c3ccccc3)c(-c3ccccc3)n(Cc3ccco3)c2ncn1CCCN1CCOCC1	i	i	i	i	-5	-7.1*
COc1ccc(-c2nc(C(=O)NCC3CCCO3)cc3c2[nH]c2ccccc23)cc1 (configuration not stated)	i	i	i	i	-9	1.5
COc1ccc2nc(C)cc(N/N=C/c3ccccc3)c2c1	.	.	-9.4*	.	.	.
CC(C)C(=O)Nc1cccc(C(=O)NCCc2ccc(S(N)(=O)=O)cc2)c1	i	i	i	i	-10	-0.28
CCN(CC(=O)Nc1cc(Cl)ccc1C)C(=O)COc1cccc2c1OC(C)(C)C2	i	i	i	i	-6	0
COc1ccc(-c2noc(C3CCCN(S(=O)(=O)c4ccc(C)c(Cl)c4)C3)n2)cc1OC (configuration not stated)	i	i	i	i	-15	1.7
O=C(Nc1nc2ccccc2[nH]1)c1ccccc1[N+](=O)[O-]	i	i	i	i	-6	-0.43
O=Cc1s/c(=N\S(=O)(=O)c2ccccc2)n(CCCCl)c1Cl	i	i	i	i	7.4*	-0.82
C[C@H](CO)N1C[C@H](C)[C@@H](CN(C)Cc2ccc(Cl)c(Cl)c2)Oc2c(NC(=O)Cc3ccccc3)cccc2C1=O	.	.	i	.	.	.
CC(=O)c1ccc(OCCCC(=O)NCCc2ccccc2)cc1	i	i	i	i	-9	0.79
COC(=O)c1sc(NC(=S)NC(=O)c2ccc(F)cc2)nc1C	i	i	.	i	-4	-1.3
C/C=C(\C)C(=O)O[C@H](c1cc2ccc(=O)oc2cc1OC)[C@@H](O)C(C)(C)O	.	.	i	.	.	.
CCCn1c(SCC(=O)N2CC(=O)Nc3ccccc32)nc2ccccc21	i	i	i	i	-10	-6.9*
COc1cc(NC(=O)Cn2cnc(S(=O)(=O)N3CCC(C)CC3)c2)cc(OC)c1OC	i	i	-9*	i	-7	2.7
COc1cccc2c(=O)n(CC(=O)Nc3ccccc3F)ccc12	i	i	i	i	-12	0.42
Cc1noc(C)c1CSCC(=O)Nc1ccc(S(C)(=O)=O)cc1	.	.	i	.	.	.
C=C(C)C(=O)OCC(O)COc1ccc(C(C)(C)c2ccc(OCC(O)COC(=O)C(=C)C)cc2)cc1 (configuration not stated)	9*	i	-12*	i	-19	0.17
CS(=O)(=O)N(CC(=O)N1CCOCC1)c1cc(C(F)(F)F)ccc1Cl	i	i	i	i	7.3*	1.2
CC(C)(C)NC(=O)CN(Cc1cccs1)C(=O)C1COc2ccccc2O1 (configuration not stated)	6*	i	i	i	-23	-1
CNC[C@@H](CC1CCCCC1)NC[C@H](CC(C)C)NCCc1cccc(C(F)(F)F)c1	9*	i	i	i	-30	-8.8*
O=C(COC(=O)C1C2CC3OC(=O)C1C3C2)Nc1ccc(Cl)cc1 (configuration not stated)	i	17*	i	i	12*	2.3
SMILES	KCNQ1 block	KCNQ1 pot	KCNK3 inh	KCNK9 block	hERG rescue	Kir21 block
COc1ccc(C(=O)CSc2nnc(CNC(=O)c3ccccc3)o2)cc1	i	i	i	i	-11	-0.85
COc1ccccc1/C=C1\SC(=S)N(CCC(=O)NNC(=O)c2ccccc2O)C1=O	6*	i	i	i	-28	1.5
O=C(NNC(=O)C1[C@H]2CCCC[C@@H]12)Nc1cccc2ccccc12 (some centres not stated)	i	i	i	i	-5	0.72
CCCn1cnnc1CNC(=O)C1CCC(=O)N(CCCc2ccccc2)C1 (configuration not stated)	i	i	i	i	-3	1.1
CCCCCCc1cc2cc(C(N)=O)c(=N)oc2cc1O	29*	i	.	i	-59	-17
Cc1ccc(N2CC(C(=O)Nc3c4c(nn3C(C)(C)C)CS(=O)(=O)C4)CC2=O)cc1 (configuration not stated)	i	i	i	i	-8	-0.72
CCc1ccc(OCCn2ccnc2)cc1	i	i	i	i	-8	-0.09
Cc1cc(C)c(OCCCNC2CCCC2)c(Br)c1	i	i	i	i	-4	-3.4
CN(CC(=O)NCc1ccccc1)CC(=O)Nc1ccc(Cl)c(C(F)(F)F)c1	.	.	-9.4*	.	.	.
O=S(=O)(Nc1nc2ccccc2nc1Nc1ccc2c(c1)OCCO2)c1cccs1	12*	i	i	i	1	0.98
CNC(=S)N/N=C/C1=CCC2CC1C2(C)C (configuration not stated)	i	i	i	i	1	-0.52
CCOc1cccc(C(=O)Nc2ccc3oc(Cc4ccc(Cl)cc4)nc3c2)c1	6*	i	i	i	-9	-0.65
CCc1ccc(NC(=O)C(=O)NNC(=O)COc2cccc(OC)c2)cc1	i	28*	i	i	7.2*	-1.5
COCCCNC(=O)c1ccc2c3c(onc13)-c1ccccc1C2=O	10*	i	i	i	-56	-14
CC(=O)Nc1ccc(NC(=O)Nc2ccc3c(c2)N(C)C(=O)CS3)cc1	i	i	i	i	-6	1.2
O=C(CSc1nc(=O)n(CCN2CCOCC2)c2c1CCCC2)Nc1cccc([N+](=O)[O-])c1	i	i	i	i	-14	0.17
O=NN(CCc1ccncc1)c1ccc(OCc2ccccc2)cc1	10*	i	-9.1*	i	-20	0.01
